Reference: ChEMBL document CHEMBL1687879, “Synthesis, glucose uptake activity and structure-activity relationships of some novel glitazones incorporated with glycine, aromatic and alicyclic amine moieties via two carbon acyl linker” (2011)

Experiments:
Format in all cases: functional, Diaphragm
[1] = Antidiabetic activity in rat hemidiaphragm assessed as glucose uptake at 2 mg after 45 mins in presence of insulin
Procedure, shortened: (§1)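 Isolated rat hemi-diaphragm in Tyrode, test agent at 1 mg or 2 mg with or without insulin; 45 min incubation at 21 °C, shaking at 60 cycles/min. Medium glucose measured by GOD/POD enzymatic method; uptake expressed as mg/dl/45 min. Run in triplicate, mean ± SEM; groups compared by one-way ANOVA with Dunnett's post-test.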

[2] = Antidiabetic activity in rat hemidiaphragm assessed as glucose uptake at 1 mg after 45 mins in presence of insulin; procedure, shortened: as §1
[3] = Antidiabetic activity in rat hemidiaphragm assessed as glucose uptake at 1 mg after 45 mins in absence of insulin; procedure, shortened: as §1
[4] = Antidiabetic activity in rat hemidiaphragm assessed as glucose uptake at 2 mg after 45 mins in absence of insulin; procedure, shortened: as §1

Row | Compound | Activity [1] | Activity [2] | Activity [3] | Activity [4]
1 | O=C(CN1C(=O)S/C(=C\c2ccccc2Cl)C1=O)Nc1ccccc1 | 27.16 mg/dL | 26.03 mg/dL | 13.81 mg/dL | 14.03 mg/dL
2 | COc1cc(/C=C2\SC(=O)N(CC(=O)Nc3ccccc3)C2=O)ccc1O | 30.83 mg/dL | 28.5 mg/dL | 15.5 mg/dL | 16.96 mg/dL
3 | O=C(COc1ccc(/C=C2\SC(=S)NC2=O)cc1)Nc1ccccc1 | 35.33 mg/dL | 34.66 mg/dL | 16.16 mg/dL | 16.33 mg/dL
4 | COc1ccc(NC(=O)COc2ccc(/C=C3\SC(=O)NC3=O)cc2)cc1 | 35.66 mg/dL | 34.16 mg/dL | 16.66 mg/dL | 16.83 mg/dL
5 | O=C(CN1C(=O)S/C(=C\C=C\c2ccccc2)C1=O)Nc1ccccc1 | 36.66 mg/dL | 36.16 mg/dL | 15 mg/dL | 16.16 mg/dL
6 | Cc1ccc(NC(=O)COc2ccc(/C=C3\SC(=S)NC3=O)cc2)cc1 | 34.16 mg/dL | 33.79 mg/dL | 15.33 mg/dL | 16.56 mg/dL
7 | O=C(CN1C(=O)S/C(=C\c2ccc(Cl)cc2)C1=O)Nc1ccccc1 | 36.66 mg/dL | 36.03 mg/dL | 16.83 mg/dL | 16.9 mg/dL
8 | O=C(CN1C(=O)S/C(=C\c2ccccc2)C1=O)Nc1ccccc1 | 39 mg/dL | 38.3 mg/dL | 17.72 mg/dL | 18 mg/dL
9 | Cc1ccc(NC(=O)COc2ccc(/C=C3\SC(=O)NC3=O)cc2)cc1 | 33.5 mg/dL | 33.83 mg/dL | 16 mg/dL | 16.16 mg/dL
10 | CCc1cccc(CC)c1NC(=O)COc1ccc(/C=C2\SC(=S)NC2=O)cc1 | 28.5 mg/dL | 28.83 mg/dL | 14.5 mg/dL | 15.66 mg/dL
11 | CN(CCOc1ccc(CC2SC(=O)NC2=O)cc1)c1ccccn1 (stereo not given) [ROSIGLITAZONE] | 50.33 mg/dL | 48.34 mg/dL | 19 mg/dL | 20.36 mg/dL
12 | CCc1cccc(CC)c1NC(=O)COc1ccc(/C=C2\SC(=O)NC2=O)cc1 | 29.8 mg/dL | 29 mg/dL | 15.82 mg/dL | 15 mg/dL
13 | CCOC(=O)CNC(=O)CN1C(=O)S/C(=C\c2ccc(OC)cc2)C1=O | 43.07 mg/dL | 41.5 mg/dL | 18.28 mg/dL | 18.79 mg/dL
14 | O=C(COc1ccc(/C=C2\SC(=O)NC2=O)cc1)Nc1ccccc1 | 42.69 mg/dL | 41.16 mg/dL | 18.46 mg/dL | 18.5 mg/dL
15 | O=C(CN1C(=O)S/C(=C\c2ccco2)C1=O)Nc1ccccc1 | 32.29 mg/dL | 32.16 mg/dL | 15.66 mg/dL | 15.86 mg/dL
16 | O=C(CN1C(=O)S/C(=C\c2ccccc2O)C1=O)Nc1ccccc1 | 42.26 mg/dL | 41.85 mg/dL | 18 mg/dL | 18.33 mg/dL
17 | COc1ccc(/C=C2\SC(=O)N(CC(=O)Nc3ccccc3)C2=O)cc1 | 43.9 mg/dL | 42.16 mg/dL | 18.71 mg/dL | 19.66 mg/dL
18 | O=C(CN1C(=O)S/C(=C\c2cccc(Cl)c2)C1=O)Nc1ccccc1 | 40.5 mg/dL | 39 mg/dL | 17.83 mg/dL | 17.63 mg/dL
19 | O=C(CN1C(=O)S/C(=C\c2ccc(Cl)cc2Cl)C1=O)Nc1ccccc1 | 42.44 mg/dL | 41.93 mg/dL | 18.33 mg/dL | 18.5 mg/dL
20 | COc1ccc(NC(=O)COc2ccc(/C=C3\SC(=S)NC3=O)cc2)cc1 | 37.09 mg/dL | 35 mg/dL | 16.91 mg/dL | 17.01 mg/dL
